Assay [1] has as its system Rattus norvegicus. The assay can be described thus: Effect of AOS scavenger on ventricular tachycardia (VT), arrhythmias induced by ischemia-reperfusion in anesthetized rat, duration at 100 mg/kg. Type of assay: functional, Cardiac ventricle.
The test system of assay [2] is Rattus norvegicus. In words: Effect of AOS scavenger on ventricular fibrillation (VF), arrhythmias induced by ischemia-reperfusion in anesthetized rat, duration at 100 mg/kg. Type of assay: functional, Cardiac ventricle.
For assay [3], the system named is Rattus norvegicus. The assay can be described thus: Effect of AOS scavenger on ventricular fibrillation (VF), arrhythmias induced by ischemia-reperfusion in anesthetized rat, frequency, times at 100 mg/kg. The class given is functional, Cardiac ventricle.
In assay [4] the test system is Rattus norvegicus. The assay can be described thus: Effect of AOS scavenger on ventricular tachycardia (VT), arrhythmias induced by ischemia-reperfusion in anesthetized rat, frequency, times at 100 mg/kg. Type of assay: functional, Cardiac ventricle.
The test system of assay [5] is Rattus norvegicus. In words: Effect of AOS scavenger on ventricular fibrillation (VF), arrhythmias induced by ischemia-reperfusion in anesthetized rat, incidence at 100 mg/kg; 4/10. The class given is functional, Cardiac ventricle.
The subject of assay [6] is Rattus norvegicus. The assay can be described thus: Effect of AOS scavenger on ventricular tachycardia (VT), arrhythmias induced by ischemia-reperfusion in anesthetized rat, incidence at 100 mg/kg; 7/10. The class given is functional, Cardiac ventricle.
For assay [7], the system named is Rattus norvegicus. In words: Effect of AOS scavenger on premeture ventricular complexes PVCs, arrhythmias induced by ischemia-reperfusion in anesthetized rat, frequency per minute at 100 mg/kg.
Assay [8] is filed under the species Rattus norvegicus. In words: Antilipid peroxidation was measured at 10e-5 M concentration. Type of assay: functional. In short, it runs like this: (§1)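 Rat brain lipid peroxidation: brains from male SD rats (12 weeks old), exsanguinated under pentobarbital anaesthesia, homogenized to 5% in phosphate buffer pH 7.4. Homogenate incubated with test drug at 37 °C for 1 h. Lipid peroxide quantified by the thiobarbituric acid method.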

Assay [9] deals with Rattus norvegicus. In words: Effect of AOS scavenger on premeture ventricular complexes PVCs, arrhythmias induced by ischemia-reperfusion in anesthetized rat, duration at 10 mg/kg. The class given is functional, Cardiac ventricle.
For assay [10], the system named is Rattus norvegicus. In words: Effect of AOS scavenger on ventricular tachycardia (VT),arrhythmias induced by ischemia-reperfusion in anesthetized rat, duration at 10 mg/kg. Type of assay: functional, Cardiac ventricle.
Assay [11] relates to Rattus norvegicus. The assay can be described thus: Effect of AOS scavenger on ventricular tachycardia (VT), arrhythmias induced by ischemia-reperfusion in anesthetized rat, frequency, times at 10 mg/kg. The class given is functional, Cardiac ventricle.
Assay [12] relates to Rattus norvegicus. In words: Effect of AOS scavenger on ventricular fibrillation (VF), arrhythmias induced by ischemia-reperfusion in anesthetized rat, frequency, times at 10 mg/kg. Type of assay: functional, Cardiac ventricle.
Assay [13] deals with Rattus norvegicus. In words: Effect of AOS scavenger on ventricular fibrillation (VF),arrhythmias induced by ischemia-reperfusion in anesthetized rat, incidence at 10 mg/kg; 3/6. Type of assay: functional, Cardiac ventricle.
For assay [14], the system named is Rattus norvegicus. In words: Effect of AOS scavenger on ventricular fibrillation (VF),arrhythmias induced by ischemia-reperfusion in anesthetized rat, duration at 10 mg/kg. Type of assay: functional, Cardiac ventricle.
The nature of assay [15]: Reducing activity determined by the use of stable radical alpha,alpha-di-phenyl-beta-picrylhydrazyl (DPPH). Details: concentration or dose not given beside the values. Background: Loss of DPPH colour is used to gauge radical scavenging.
Assay [16] has as its system Rattus norvegicus. The assay can be described thus: Effect of AOS scavenger on ventricular tachycardia (VT),arrhythmias induced by ischemia-reperfusion in anesthetized rat, incidence at 10 mg/kg.
The species named for assay [17] is Rattus norvegicus. The assay can be described thus: Antilipid peroxidation was determined; No effect. Type of assay: functional. In short, it runs like this:
as §1

The test system of assay [18] is Rattus norvegicus. The assay can be described thus: Effect of AOS scavenger on ventricular tachycardia (VT),arrhythmias induced by ischemia-reperfusion in anesthetized rat duration at 10 mg/kg. Type of assay: functional, Cardiac ventricle.
In assay [19] the test system is Rattus norvegicus. In words: Effect of AOS scavenger on ventricular fibrillation (VF),arrhythmias induced by ischemia-reperfusion in anesthetized rat; incidence at 10 mg/kg 7/8. Type of assay: functional, Cardiac ventricle.
In assay [20] the test system is Rattus norvegicus. In words: Effect of AOS scavenger on ventricular tachycardia (VT),arrhythmias induced by ischemia-reperfusion in anesthetized rat, incidence at 10 mg/kg; 8/8. Type of assay: functional, Cardiac ventricle.
The species entered for assay [21] is Rattus norvegicus. The assay can be described thus: Antilipid peroxidation was determined. The class given is functional. In a few lines:
as §1

Assay [22] has as its system Rattus norvegicus. In words: Effect of AOS scavenger on premeture ventricular complexes PVCs, arrhythmias induced by ischemia-reperfusion in anesthetized rat, duration at 3 mg/kg. The class given is functional, Cardiac ventricle.
The subject of assay [23] is Rattus norvegicus. The assay can be described thus: Effect of AOS scavenger on ventricular fibrillation (VF), arrhythmias induced by ischemia-reperfusion in anesthetized rat, duration at 3 mg/kg. The class given is functional, Cardiac ventricle.
In assay [24] the test system is Rattus norvegicus. In words: Effect of AOS scavenger on ventricular tachycardia (VT), arrhythmias induced by ischemia-reperfusion in anesthetized rat, duration at 3 mg/kg. The class given is functional, Cardiac ventricle.
Assay [25] has as its system Rattus norvegicus. In words: Effect of AOS scavenger on ventricular fibrillation (VF), arrhythmias induced by ischemia-reperfusion in anesthetized rat, frequency, times at 3 mg/kg. Type of assay: functional, Cardiac ventricle.
Assay [26] deals with Rattus norvegicus. In words: Effect of AOS scavenger on ventricular tachycardia (VT), arrhythmias induced by ischemia-reperfusion in anesthetized rat, frequency, times at 3 mg/kg. The class given is functional, Cardiac ventricle.
Assay [27] relates to Rattus norvegicus. In words: Effect of AOS scavenger on ventricular fibrillation (VF), arrhythmias induced by ischemia-reperfusion in anesthetized rat, incidence at 3 mg/kg; 8/10. Type of assay: functional, Cardiac ventricle.
For assay [28], the system named is Rattus norvegicus. In words: Effect of AOS scavenger on ventricular tachycardia (VT), arrhythmias induced by ischemia-reperfusion in anesthetized rat, incidence at 3 mg/kg; 8/10. The class given is functional, Cardiac ventricle.
In assay [29] the test system is Rattus norvegicus. The assay can be described thus: Effect of AOS scavenger on ventricular tachycardia (VT),arrhythmias induced by ischemia-reperfusion in anesthetized rat, frequency, times at 10 mg/kg. Type of assay: functional, Cardiac ventricle.
The species named for assay [30] is Rattus norvegicus. The assay can be described thus: Inhibition of lipid peroxidation was determined with rat brain tissue homogenates. The class given is functional. In short, it runs like this: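 Brains excised from male SD rats (12 weeks), exsanguinated under pentobarbital anesthesia; 5% homogenate in phosphate buffer pH 7.4 incubated with test drug 1 h at 37 °C; lipid peroxide quantified by thiobarbituric acid method.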

Assay [31] deals with Rattus norvegicus. The assay can be described thus: Effect of AOS scavenger on ventricular fibrillation (VF),arrhythmias induced by ischemia-reperfusion in anesthetized rat, incidence at 10 mg/kg; 4/7. The class given is functional, Cardiac ventricle.
The test system of assay [32] is Rattus norvegicus. The assay can be described thus: Effect of AOS scavenger on ventricular tachycardia (VT),arrhythmias induced by ischemia-reperfusion in anesthetized rat, incidence at 10 mg/kg; 6/7. Type of assay: functional, Cardiac ventricle.
Assay [33] has as its system Rattus norvegicus. The assay can be described thus: Effect of AOS scavenger on ventricular fibrillation (VF),arrhythmias induced by ischemia-reperfusion in anesthetized rat, duration at 10 mg/kg.
Assay [34] has as its system Rattus norvegicus. In words: Effect of AOS scavenger on ventricular fibrillation (VF),arrhythmias induced by ischemia-reperfusion in anesthetized rat, frequency at 10 mg/kg.
For assay [35], the system named is Rattus norvegicus. The assay can be described thus: Effect of AOS scavenger on ventricular tachycardia (VT), arrhythmias induced by ischemia-reperfusion in anesthetized rat at requency, times 10 mg/kg. Type of assay: functional, Cardiac ventricle.
In assay [36] the test system is Rattus norvegicus. In words: Effect of AOS scavenger on ventricular fibrillation (VF),arrhythmias induced by ischemia-reperfusion in anesthetized rat, incidence at 10 mg/kg; 2/7. Type of assay: functional, Cardiac ventricle.

The source made the active and inactive calls. The rule behind the calls is not given here.

Consider `OC[C@@H](O)[C@@H](O)[C@H](O)[C@H](O)CO` [MANNITOL], for which the Duration was determined as 7.7 s with Rattus norvegicus [1] and 1.3 s in the assay with Rattus norvegicus [2]. Further, the figures for the Frequency in the assay on Rattus norvegicus [3] and in the assay on Rattus norvegicus [4] were 0.8 and 2.7, respectively. For the same compound, the figures for the Incidence with Rattus norvegicus [5] and with Rattus norvegicus [6] were 4 N and 7 N, respectively. The compound further returned an Activity in the assay on Rattus norvegicus [7] of 4.8 min⁻¹.
Turning to `CCCCCCCCCCCCCCCCCCOC1=C(O)C(=O)OC1C(O)CO` (stereo not drawn), in the assay filed under Rattus norvegicus [8], the Antilipid peroxidation turned out to be 34.5%. For the same compound, the PVCs in the assay on Rattus norvegicus [9] stood at 3.9. Moreover, the Duration with Rattus norvegicus [10] is given as less than 4 s; with Rattus norvegicus [14], less than 1.9 s. In addition, the Frequency in the assay with Rattus norvegicus [11] is recorded as 2.3; with Rattus norvegicus [12], less than 0.8. Also, the values for the Incidence in the assay with Rattus norvegicus [13] and in the assay on Rattus norvegicus [16] were 3 N and 4 N, respectively. This compound also returned a Reducing activity in assay [15] of 94.5%.
As for `O=C1C(OCc2ccccc2)=C(O)OC1C(O)CO` (stereo not drawn), in the assay listed under Rattus norvegicus [17], the Antilipid peroxidation entry is “inactive”. The same compound gave a PVCs in the assay with Rattus norvegicus [9] of 26.9 PVCs/min. In addition, the Duration is less than 4.9 s in the assay with Rattus norvegicus [18] and 79.9 s in the assay with Rattus norvegicus [14]. Moreover, the Frequency was found to be 3.9 in the assay with Rattus norvegicus [11] and 2.5 with Rattus norvegicus [12]. Further, the Incidence with Rattus norvegicus [19] stood at 7 N; with Rattus norvegicus [20], 8 N. This compound also displayed a Reducing activity in [15] of 93%.
Compound `Cc1c(C)c2c(c(C)c1O)CC[C@@](C)(CCC[C@H](C)CCC[C@H](C)CCCC(C)C)O2` [ALPHA-TOCOPHEROL] came in with an Antilipid peroxidation in the assay filed under Rattus norvegicus [21] of 52%. The same compound came in with an Activity in the assay on Rattus norvegicus [22] of 23.3 min. Further, the results for the Duration in the assay on Rattus norvegicus [23] and in the assay on Rattus norvegicus [24] were 111.1 s and 7.4 s, respectively. The Frequency came out at 2.1 with Rattus norvegicus [25] and 3.1 in the assay with Rattus norvegicus [26]. Also, the Incidence with Rattus norvegicus [27] and with Rattus norvegicus [28] was 8 N throughout. The compound further showed a Reducing activity in [15] of 72%.
In turn, `CCCCCCCCCCCCCCCOC1=C(O)OC(C(O)CO)C1=O` (stereo not drawn) gave an Antilipid peroxidation in the assay filed under Rattus norvegicus [21] of 67.4%. Also, the Activity in the assay with Rattus norvegicus [9] is reported as less than 4.3 min. Besides, the Duration with Rattus norvegicus [10] is listed as 11.9 s; with Rattus norvegicus [33], less than 3 s. Further, the Frequency in the assay on Rattus norvegicus [29] is listed as 5; in the assay with Rattus norvegicus [34] it was less than 0.9. For the same compound, the IC50 in the assay listed under Rattus norvegicus [30] is 5.6 µM. The Incidence is given as 4 N with Rattus norvegicus [31] and 6 N in the assay with Rattus norvegicus [32]. The same compound showed a Reducing activity in [15] of 95.4%.
Turning to `CCCCCCCCCCCCCCOC1=C(O)OC(C(O)CO)C1=O` (stereo not drawn), the Antilipid peroxidation in the assay filed under Rattus norvegicus [21] is 54.8%. This compound came in with an Activity in the assay with Rattus norvegicus [9] of less than 3.5 min. Moreover, the Duration is given as 12.9 s in the assay on Rattus norvegicus [10] and 10.1 s in the assay on Rattus norvegicus [14]. The Frequency in the assay with Rattus norvegicus [35] is on record as less than 2.6; with Rattus norvegicus [12] it was less than 0.6. In addition, it took 7.4 µM to reach half-maximal inhibition in the assay filed under Rattus norvegicus [30] (IC50). In the assay with Rattus norvegicus [36], this compound came in with an Incidence of 2 N. Further, the Reducing activity in assay [15] was determined as 95.4%.

As a reminder, the IC50 is the concentration that inhibits the measured activity by half.

These data come from ChEMBL document CHEMBL1124084, “Studies on scavengers of active oxygen species. 1. Synthesis and biological activity of 2-O-alkylascorbic acids” (J Med Chem, 1988).
